# Measured values reported in ChEMBL document CHEMBL5104115, “Design, synthesis of novel triptolide-glucose conjugates targeting glucose Transporter-1 and their selective antitumor effect” (Eur J Med Chem, 2022).
# Columns and labels:
# NCI-H1975 [1] = experiment: Antitumor activity against human NCI-H1975 cells xenografted in BALB/c nude mouse assessed as tumor growth inhibition at 15 mg/kg, ip, q3d for 2 weeks relative to control; conditions: NCI-H1975, 336 h, read-out: TGI
# NCI-H1975 [2] = experiment: Cytotoxicity against human NCI-H1975 cells incubated for 72 hrs by MTT assay; format: functional, cell-based; conditions: NCI-H1975, 72 h
# Summary of the method: (§1)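 Cells seeded at 4000/well, incubated overnight, then exposed to a range of concentrations, or DMSO vehicle, for 72 h. MTT (5 mg/mL solution) added for 4 h and formazan dissolved in DMSO. Absorbance read at 570 nm, and IC50 derived from the curves. Tumor lines were grown in RPMI 1640; HUVEC, HaCaT and LO2 were grown in DMEM, each with 10% FBS at 37 °C and 5% CO2.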
# [3] = Cytotoxicity against human HaCaT cells incubated for 72 hrs by MTT assay; format: toxicity, cell-based
# Summary of the method: as §1
# [4] = Cytotoxicity against human L02 cells incubated for 72 hrs by MTT assay; format: toxicity, cell-based
# Summary of the method: as §1
# SW-620 = experiment: Cytotoxicity against human SW-620 cells incubated for 72 hrs by MTT assay; format: functional, cell-based; conditions: SW-620, 72 h
# Summary of the method: as §1
# HT-29 = experiment: Cytotoxicity against human HT-29 cells incubated for 72 hrs by MTT assay; format: functional, cell-based; conditions: HT-29, 72 h
# Summary of the method: as §1
# MDA-MB-231 = experiment: Cytotoxicity against human MDA-MB-231 cells incubated for 72 hrs by MTT assay; format: functional, cell-based; conditions: MDA-MB-231, 72 h
# Summary of the method: as §1
# [5] = Cytotoxicity against HUVEC incubated for 72 hrs by MTT assay; format: toxicity, cell-based; conditions: human, HUVEC cells
# Summary of the method: as §1
# HCT-116 = experiment: Cytotoxicity against human HCT-116 cells incubated for 72 hrs by MTT assay; format: functional, cell-based; conditions: HCT-116, 72 h
# Summary of the method: as §1
# NCI-H460 = experiment: Cytotoxicity against human NCI-H460 cells incubated for 72 hrs by MTT assay; format: functional, cell-based; conditions: NCI-H460, 72 h
# Summary of the method: as §1
# [6] = Octanol-water partition coefficient, logD of the compound in PBS at pH 7.4 by liquid chromatography based mass spectrometric analysis; format: physicochemical
# Summary of the method: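 Shake-flask method: 3.0 mg compound dissolved in PBS-saturated n-octanol and rotated 24 h at room temperature. The octanol phase was then mixed with octanol-saturated PBS, rotated another 24 h and centrifuged. Both phases quantified by LC-MS against a standard curve, and log P = log(C octanol/C water).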
Compound,inhibition in vivo at 15 mg/kg (NCI-H1975 [1]) [%],IC50 (NCI-H1975 [2]) [nM],IC50 at 72 h [3] [µM],IC50 at 72 h [4] [nM],IC50 (SW-620) [µM],IC50 (HT-29) [µM],IC50 (MDA-MB-231) [µM],IC50 at 72 h [5] [µM],IC50 (HCT-116) [nM],IC50 (NCI-H460) [nM],logD [6]
CC(=O)O[C@H]1C(=O)[C@@]2(C)[C@H]([C@H](OC(=O)c3ccccc3)[C@]3(O)C[C@H](OC(=O)[C@H](O)[C@@H](NC(=O)c4ccccc4)c4ccccc4)C(C)=C1C3(C)C)[C@]1(OC(C)=O)CO[C@@H]1C[C@@H]2O [PACLITAXEL],56.9,–,–,–,–,–,–,–,–,–,–
CC(C)[C@]12O[C@H]1[C@@H]1O[C@]13[C@]1(O[C@H]1C[C@H]1C4=C(CC[C@@]13C)C(=O)OC4)[C@@H]2OC(=O)CCC(=O)OC[C@H]1OC(O)[C@H](O)[C@@H](O)[C@@H]1O (stereo not given in full),–,1140,3.9,1420,5.2,4.28,6.62,2.02,2280,1070,–
CC(C)[C@]12O[C@H]1[C@@H]1O[C@]13[C@]1(O[C@H]1C[C@H]1C4=C(CC[C@@]13C)C(=O)OC4)[C@@H]2OC(=O)CCC(=O)O[C@H]1[C@H](O)[C@@H](CO)OC(O)[C@@H]1O (stereo not given in full),–,2210,4.83,1380,2.55,5.18,2.43,4.93,2710,1630,-0.772
